Compounds with a hit are over-represented: about 1.7% of the library has one in this group of screens.
Rpn11 inh – blocks the human proteasome subunit Rpn11; human 26S proteasome, Ub4-pepOG fluorescence polarization; 20S core pre-blocked with epoxomicin; 360,000 tested, 0.59% active; inhibition, % at 20 µM; O00487;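 active = inhibition at 20 µM, scaled to each plate's controls, above about 33%, limit read from the data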
Target sequence (O00487 whole entry, looked up): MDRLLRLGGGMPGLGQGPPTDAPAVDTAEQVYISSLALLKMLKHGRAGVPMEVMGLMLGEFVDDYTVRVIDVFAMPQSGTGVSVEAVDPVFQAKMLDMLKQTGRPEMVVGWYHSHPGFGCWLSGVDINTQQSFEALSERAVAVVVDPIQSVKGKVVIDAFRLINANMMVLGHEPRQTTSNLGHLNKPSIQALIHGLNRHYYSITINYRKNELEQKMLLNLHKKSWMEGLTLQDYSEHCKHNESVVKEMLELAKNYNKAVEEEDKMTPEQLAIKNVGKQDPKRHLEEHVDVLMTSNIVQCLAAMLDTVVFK
PLC-gamma1 inh – PLC-gamma1 (human) inhibition, primary screen; P19174; purified PLC-gamma1, fluorogenic substrate, fluorescence; inhibition, % at 12.2 µM; 370,000 tested, 0.84% active; in the data active = inhibition above about 9.5%
UCH37 DUB inh – human UCH37 deubiquitinating enzyme inhibition; Q9Y5K5; purified proteasome/UCH37, Ub-AMC cleavage fluorescence; inhibition, % (test concentration not listed); 330,000 tested, 0.33% active;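 active = mean inhibition over replicate wells above about 20%, limit read from the data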
Target sequence (Q9Y5K5 whole entry, looked up): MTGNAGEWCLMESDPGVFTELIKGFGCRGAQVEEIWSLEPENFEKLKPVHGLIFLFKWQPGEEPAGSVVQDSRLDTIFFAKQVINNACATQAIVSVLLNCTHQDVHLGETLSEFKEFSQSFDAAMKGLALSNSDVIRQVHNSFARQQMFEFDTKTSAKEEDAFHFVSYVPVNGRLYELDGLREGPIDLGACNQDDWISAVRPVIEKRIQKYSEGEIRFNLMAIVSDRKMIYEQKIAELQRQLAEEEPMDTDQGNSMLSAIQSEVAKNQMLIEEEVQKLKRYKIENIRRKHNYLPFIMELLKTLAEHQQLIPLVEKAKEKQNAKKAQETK
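System: Proteasome-associated human UCH37 deubiquitinase; Input: 0.15 nM proteasome in added enzyme buffer; Also added: Ub-AMC substrate from 1 µM stock; Incubation: 30 min compound-proteasome preincubation then 25 min substrate reaction, room temperature; Detection: fluorescence, ex 355 nm, em 460 nm; Read-out: % inhibition of Ub-AMC cleavage fluorescence; Benchmarks: no-proteasome and no-compound wells.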
PLC-beta3 inh – blocks human PLC-beta3 enzyme activity; Q01970; Purified PLC-beta3, fluorogenic substrate, fluorescence; AID 720704; 370,000 tested, 0.18% active; inhibition, % at 12.2 µM; in the data active = inhibition above about 11%
UCH37 confirm – confirmation of human UCH37 deubiquitinating enzyme inhibitors | inhibition, % at 20 µM | Proteasome-bound UCH37, Ub-AMC cleavage fluorescence | shares compounds with UCH37 DUB inh | 480 tested, 27% active;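 active = average inhibition over replicates above about 50%, so the earlier screening hit is confirmed, limit read from the data; inactive = the rest, counted as false positives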;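 also: based on cleavage rate fitted by regression over a 30 min kinetic read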
Large screens that a line does not name were inactive (follow-up assays come after a bar, where shown).

O=C(c1ccco1)[C@@H]1[C@@H]2C(=O)N(c3ccccc3)C(=O)[C@@H]2C2c3ccccc3C=CN21 (stereo partly drawn)	UCH37 DUB inh 64 | UCH37 confirm inactive
O=C(O)c1cc([N+](=O)[O-])ccc1Nc1ccccc1	none
Cc1[nH][nH]c(=O)c1C(c1ccc(-c2cccc(Cl)c2)o1)c1c(C)[nH][nH]c1=O	UCH37 DUB inh 81 (no result: PLC-gamma1 inh, PLC-beta3 inh) | UCH37 confirm 84
Oc1ccc(C=NNC2=NCCCCC2)cc1	none (no result: Rpn11 inh, PLC-gamma1 inh, PLC-beta3 inh)
COc1ccc(Nc2nnc(SC(C(=O)Nc3cc(C)ccc3C)c3ccccc3)s2)cc1 (stereo not drawn)	none
Cc1c(/C(O)=C2\C(=O)C(=O)N(CCCN(C)C)C2c2cccs2)cnn1-c1ccccc1 (stereo not drawn)	UCH37 DUB inh 35 | UCH37 confirm inactive
O=C(NNc1cc(N2CCOCC2)nc(N2CCOCC2)n1)c1ccc([N+](=O)[O-])cc1	UCH37 DUB inh 26 | UCH37 confirm inactive
Cc1ccc[n+](C2=C([O-])c3ccccc3C(=O)C2=O)c1	none (no result: Rpn11 inh, UCH37 DUB inh)
O=C1/C(=N\S(=O)(=O)c2cccs2)C([n+]2ccccc2)=C([O-])c2ccccc21	UCH37 DUB inh 51 | UCH37 confirm inactive
CCN(CC)c1ccc(/C=C(/C#N)C(=O)NC(C)C)o1	UCH37 DUB inh 29 (not shown: Rpn11 inh) | UCH37 confirm inactive
O=S(=O)(N=Cc1ccccc1O)c1cccs1	none (no result: Rpn11 inh, PLC-gamma1 inh, PLC-beta3 inh)
COC(=O)COc1ccc(S(=O)(=O)NCCC2=CCCCC2)cc1C	UCH37 DUB inh 55 | UCH37 confirm 60
O=C(O)c1cccc(NN=CC2=C(Cl)c3cc(Cl)ccc3SC2)c1	none (no result: Rpn11 inh, PLC-gamma1 inh, PLC-beta3 inh)
CCOc1ccc(C(C)=NNC(=O)C(OC)c2ccccc2)cc1 (stereo not drawn)	none (no result: Rpn11 inh, PLC-gamma1 inh, PLC-beta3 inh)
CC(C)(C)c1cc[n+](C2=C([O-])c3ccccc3C(=O)/C2=N\S(=O)(=O)c2cccs2)cc1	UCH37 DUB inh 50 | UCH37 confirm 58
Nc1ccc(C(=O)OCC(=O)N2CCOCC2)cc1[N+](=O)[O-]	UCH37 DUB inh 38 | UCH37 confirm inactive
COc1ccc(/C=N/Nc2nc(Nc3ccccc3)nc(N3CCCC3)n2)cc1[N+](=O)[O-]	none (no result: UCH37 DUB inh)
CN(C)S(=O)(=O)Oc1ccc(C(=O)Nc2ccc([N+](=O)[O-])cc2)cc1	none
O=C(NC1(O)C(=O)c2ccccc2C1=O)c1c(Cl)cccc1Cl	UCH37 DUB inh 80 | UCH37 confirm 52
CC(=NNC(=O)COc1ccc(C(C)(C)C)cc1)c1ccc(N2CCOCC2)cc1	none (no result: Rpn11 inh, PLC-gamma1 inh, PLC-beta3 inh)
O=C1c2ccccc2C(=O)c2[nH]c(=O)[nH]c21	UCH37 DUB inh 41 | UCH37 confirm inactive
COC(=O)c1ccc(-c2ccc(C(c3c(C)[nH][nH]c3=O)c3c(C)[nH][nH]c3=O)o2)cc1	UCH37 DUB inh 45 | UCH37 confirm 67
Cc1ncc(CO)c(C=NNC(=S)Nc2ccc(Cl)c(Cl)c2)c1O	none (no result: Rpn11 inh, PLC-gamma1 inh, PLC-beta3 inh)
O=C1Cc2ccccc2C(=O)N1CCc1ccccc1	UCH37 DUB inh 62 | UCH37 confirm inactive
O=C(NN=Cc1ccco1)c1cncc(Br)c1	none (no result: Rpn11 inh, PLC-gamma1 inh, PLC-beta3 inh)
COc1ccc(C=NNC(=O)c2ccccc2)cc1COc1ccccc1	none (no result: Rpn11 inh, PLC-gamma1 inh, PLC-beta3 inh)
Cc1ccc(C=NNC(=O)c2c(C)nc3ccc(Br)cn23)cc1	none (no result: Rpn11 inh, PLC-gamma1 inh, PLC-beta3 inh)
O=C(NN=Cc1ccncc1)c1cccc([N+](=O)[O-])c1	none (no result: Rpn11 inh, PLC-gamma1 inh, PLC-beta3 inh)
CC(C)NC(=O)/C(C#N)=C\c1ccc(N(C)C)o1	UCH37 DUB inh 37 (not shown: Rpn11 inh) | UCH37 confirm inactive
COc1ccc(CCNC(=O)CC2Nc3cc(C)c(C)cc3NC2=O)cc1OC (stereo not drawn)	none
C/C(C=NNC(=O)c1cc(-c2cccn2C)n[nH]1)=C\c1ccccc1	none (no result: Rpn11 inh, PLC-gamma1 inh, PLC-beta3 inh)
Nc1c2c(=O)[nH]c(O)cc2nn1-c1ccccc1	UCH37 DUB inh 31 | UCH37 confirm inactive
Cc1[nH][nH]c(=O)c1C(c1ccc(-c2cccc(C(=O)O)c2)o1)c1c(C)[nH][nH]c1=O	UCH37 DUB inh 44 | UCH37 confirm 71
Cc1ccc(/C=C2\C(=N)N3N=C(CC(=O)N4CCCCC4)SC3=NC2=O)cc1	none
COc1ccc([N+](=O)[O-])cc1NC(=O)Nc1ccccc1	none
CN1CCS/C1=C/C=C1\SC(=S)N(CC(=O)O)C1=O	UCH37 DUB inh 38 (not shown: Rpn11 inh) | UCH37 confirm inactive
N=C1S/C(=C\c2ccc(-c3cccc(Cl)c3)o2)C(=O)N1c1nccs1	none
COc1ccc2nc(SCC(=O)NCc3ccc4c(c3)OCO4)[nH]c2c1	none
O=C(O)C1CC(c2ccccc2)=NO1 (stereo not drawn)	none
O=C1C(O)=C(O)C(=O)c2ccccc21	UCH37 DUB inh 72 | UCH37 confirm inactive
Cn1cnc([N+](=O)[O-])c1S(=O)(=O)c1ccc(Cl)cc1	UCH37 DUB inh 49 | UCH37 confirm inactive
O=C1N=C(N2CCCC2C(=O)O)S/C1=C\c1ccco1 (stereo not drawn)	UCH37 DUB inh 43 | UCH37 confirm inactive
CCOC(=O)C1=C(COC(=O)c2ccc([N+](=O)[O-])s2)NC(=O)NC1C (stereo not drawn)	UCH37 DUB inh 83 | UCH37 confirm inactive
Cn1nccc1C(=O)NN=Cc1cccnc1	none (no result: Rpn11 inh, PLC-gamma1 inh, PLC-beta3 inh)
CC1=CC(=NNC(=O)c2cccs2)CC(C)(C)C1	none (no result: Rpn11 inh, PLC-gamma1 inh, PLC-beta3 inh)
CCCNS(=O)(=O)c1ccc(OCC(=O)NCCC2=CCCCC2)cc1	UCH37 DUB inh 36 | UCH37 confirm inactive
CC(=O)NNc1nc(-c2ccc(NC(C)=O)cc2)cs1	UCH37 DUB inh 37 | UCH37 confirm inactive
Cc1ccc(C=NNC(=O)Cc2ccc(Cl)cc2)c(O)c1	none (no result: Rpn11 inh, PLC-gamma1 inh, PLC-beta3 inh)
Cc1cccc(C(=O)N2CCCCCC2)c1	none | UCH37 confirm inactive
Cc1ccc(N2C(=O)[C@@H]3[C@H](C2=O)C2c4ccccc4C=CN2[C@@H]3C(=O)c2ccco2)c(C)c1 (stereo partly drawn)	UCH37 DUB inh 28 | UCH37 confirm inactive
CCOc1cc(C=NN=C(N)N)ccc1OCc1ccc(Cl)cc1	none (no result: Rpn11 inh, PLC-gamma1 inh, PLC-beta3 inh)
